# Measured values published in ChEMBL document CHEMBL5678814, “Novel Mps1 Kinase Inhibitors with Potent Antitumor Activity” (Mol Cancer Ther, 2016).
# Calls of active or inactive are those of the source. No cut-off for these calls is given here.
# Assays:
# [1] = tested on: A2780cis; test: Antitumor activity against human A2780cis cells implanted female athymic NMRI mouse model assessed as change in KNL1 total level at 24 mg/kg,iv administered for 1 day by immunohistochemical staining; assay type: functional, organism-based
# Method in brief: (§1)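 A2780cis tumors (2×10^6 cells in 100% Matrigel, s.c.) in female NMRI nude mice. Paclitaxel i.v. once at 24 mg/kg on day 1, started at ~52–60 mm2 tumor area. Tumors harvested 36 h after first treatment. Paraffin sections stained with rabbit anti-pThr875 KNL1 or anti-CASC5 (total KNL1), both 1:400. Positive pixels above background scored in three fields per slide.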
# [2] = tested on: A2780cis; test: Antitumor activity against human A2780cis cells xenografted in female athymic NMRI mouse assessed as increase in necrosis at 24 mg/kg,iv administered once for 1 day and measured after 8 hrs by H&E staining
# [3] = tested on: LU387; test: Antitumor activity against human LU387 cells xenografted female athymic NMRI mouse model assessed as reduction in tumor size at 20 mg/kg,iv administered twice daily intermittent for 1 days on/6 days off; assay type: functional, organism-based; details: time 7.0 day, in the assay text read “once daily” for “twice daily”
# Method in brief: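 LU387 patient-derived tumor fragments (4–5 mm) transplanted s.c. into the flank of nude mice. Treatment started at ~40 mm2. Paclitaxel i.v. at 20 mg/kg once weekly (1 on/6 off). Tumor area (longest diameter × perpendicular) measured by caliper two to three times weekly. T/C computed from end-of-study tumor areas; 8–10 mice/group.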
# [4] = tested on: A2780cis; test: Antitumor activity against human A2780cis cells xenografted in female athymic NMRI mouse assessed as induction in atypical mitoses at 24 mg/kg,iv administered once for 1 day and measured after 8 hrs by H&E staining
# [5] = tested on: A2780cis; test: Antitumor activity against human A2780cis cells implanted female athymic NMRI mouse model assessed as induction in KNL1 at Thr-875 phosphorylation at 24 mg/kg,iv administered once for 1 day by immunohistochemical staining; assay type: functional, organism-based; method in brief: as §1
# [6] = tested on: A2780cis; test: Antitumor activity against human A2780cis cells xenografted in female athymic NMRI mouse assessed as increase in apoptosis at 24 mg/kg,iv administered once for 1 day and measured after 8 hrs by H&E staining
# [7] = tested on: Caov-3 cell line; test: Antiproliferative activity against human Caov-3 cell line assessed as cell growth inhibition incubated for 96 hrs by crystal violet staining; details: Caov-3, 96 h
# [8] = Volume of distribution at steady state in male Wistar rat plasma at 0.5 mg/kg, iv measured after 24 hrs by LC/-MS/MS analysis; assay type: ADME, organism-based; details: read-out: Vdss
# [9] = Cmax in female NMRI mouse plasma at 1 mg/kg, po measured after 24 hrs by LC/-MS/MS analysis
# [10] = Clearance in male Wistar rat blood at 0.5 mg/kg, iv measured after 24 hrs by LC/-MS/MS analysis; assay type: ADME, organism-based
# [11] = Antitumor activity against human A2780cis cells implanted female athymic NMRI mouse model assessed as reduction in KNL1 at Thr-875 phosphorylation at 2 mg/kg,po administered for 2 days by immunohistochemical staining relative to control; assay type: functional; design: scale not given: the % may be the effect or the level left; details: time 2 day
# [12] = Antitumor activity against human A2780cis cells implanted female athymic NMRI mouse model assessed as reduction in KNL1 at Thr-875 phosphorylation at 4 mg/kg,po administered for 2 days by immunohistochemical staining relative to control; assay type: functional; design: scale not given: the % may be the effect or the level left; details: time 2 day
# [13] = Tmax in female NMRI mouse plasma at 1 mg/kg, po measured after 24 hrs by LC/-MS/MS analysis
# [14] = Oral bioavailability in male Wistar rat plasma at 0.5 mg/kg measured after 24 hrs by LC/-MS/MS analysis; assay type: ADME, organism-based
# [15] = tested on: LXF-289 cell line; test: Antiproliferative activity against human LXF-289 cell line assessed as cell growth inhibition incubated for 96 hrs by crystal violet staining; details: LXF-289, 96 h
# [16] = Half life in female CD1 mouse plasma at 1 mg/kg, iv measured after 24 hrs by LC/-MS/MS analysis; assay type: ADME, organism-based
# Method in brief: (§2)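 Female CD1 mice received a single iv bolus of 1.0 mg/kg in 50% PEG 400, 10% ethanol and 40% water. Plasma was sampled at 2, 5, 15, 30 and 45 min and at 1, 2, 4, 6, 8 and 24 h, precipitated with ice-cold acetonitrile (1:5), and supernatants were quantified by LC/MS-MS. Parameters were estimated from plasma concentration data, with AUC by the log-linear trapezoidal rule.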
# [17] = tested on: SUM149PT; test: Synergistic antitumor activity against human SUM149 cells xenografted female athymic NMRI mouse model assessed as MTD at 1.5 mg/kg,po administered twice daily intermittent for 2 days on/5 days off measured after 48 days treatment in the presence of paclitaxel relative to control; details: time 48 day
# [18] = tested on: NCI-H1299; test: Synergistic antitumor activity against human NCI-H1299 cells xenografted female athymic NMRI mouse model assessed as MTD at 3 mg/kg,po administered twice daily intermittent for 2 days on/5 days off in the presence of paclitaxel relative to control; assay type: functional; details: time 7 day
# [19] = Synergistic toxicity in human NCI-H1299 cells xenografted female athymic NMRI mouse model assessed as body weight loss at 3 mg/kg,po administered twice daily intermittent for 2 days on/5 days off in the presence of paclitaxel relative to control; assay type: organism-based; details: in vivo, 168 h, time 7 day
# Method in brief: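 NCI-H1299 cells (3×10^6 in 100% Matrigel) implanted s.c. in the inguinal region of athymic mice. Treatment started on day 8 at ~30 mm2. Mps1 inhibitor given p.o. 3 mg/kg twice daily, 2 days on/5 off. Paclitaxel i.v. 20 mg/kg once weekly, given within 1 h of the inhibitor on the same day. Body weight tracked two to three times weekly; >20% loss deemed toxic.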
# [20] = Antitumor activity against human A2780cis cells xenografted female athymic NMRI mouse model assessed as T/C ratio at 5 mg/kg, po administered twice daily intermittent for 2 days on/5 days off; assay type: functional; details: time 7 day
# [21] = Volume of distribution at steady state in female CD1 mouse plasma at 1 mg/kg, iv measured after 24 hrs by LC/-MS/MS analysis; assay type: ADME, organism-based; details: read-out: Vdss; method in brief: as §2
# [22] = Cmax in male Wistar rat plasma at 0.5 mg/kg, po measured after 24 hrs by LC/-MS/MS analysis; assay type: ADME, organism-based
# Method in brief: (§3)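 Male Wistar rats given 0.5 mg/kg orally. Plasma collected from 8 min to 24 h, precipitated with ice-cold acetonitrile (1:5), and analysed by LC/MS-MS. Cmax and Tmax read directly from concentration–time profiles.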
# [23] = Oral bioavailability in female NMRI mouse plasma at 1 mg/kg measured after 24 hrs by LC/-MS/MS analysis
# [24] = Tmax in male Wistar rat plasma at 0.5 mg/kg, po measured after 24 hrs by LC/-MS/MS analysis; assay type: ADME, organism-based; method in brief: as §3
# [25] = tested on: KATO III stomach cancer cell line; test: Antiproliferative activity against human KATO III stomach cancer cell line assessed as cell growth inhibition incubated for 96 hrs by MTS assay; assay type: functional, cell-based
# [26] = Toxicity in human A2780cis cells xenografted female athymic NMRI mouse model assessed as change in body weight at 5 mg/kg, po administered twice daily intermittent for 2 days on/5 days off; assay type: organism-based; details: in vivo, 168 h, time 7 day
# Method in brief: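 A2780cis cells (2×10^6 in 100% Matrigel) implanted s.c. in athymic mice. Treatment started at ~30 mm2. Oral dosing twice daily, 2 days on/5 days off, with PEG 400/ethanol/Solutol vehicle controls. Dose based on individual body weight. Body weight monitored two to three times weekly as toxicity measure; >20% loss deemed toxic.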
# [27] = Half life in male Wistar rat plasma at 0.5 mg/kg, iv measured after 24 hrs by LC/-MS/MS analysis; assay type: ADME, organism-based
# [28] = Clearance in female CD1 mouse blood at 1 mg/kg, iv measured after 24 hrs by LC/-MS/MS analysis; assay type: ADME, organism-based
# Method in brief: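 Single dose to female mice, i.v. as bolus (1.0 mg/kg) or oral (1 mg/kg), in 50% PEG 400/10% ethanol/40% water. Plasma sampled up to 24 h: 2 min–24 h after i.v., 8 min–24 h after p.o. Samples precipitated with ice-cold acetonitrile (1:5) and analysed by LC/MS-MS. AUC by log-linear trapezoidal rule; Cmax and Tmax read directly from the profiles.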
smiles,measurement,setting,value
CC(=O)O[C@H]1C(=O)[C@@]2(C)[C@H]([C@H](OC(=O)c3ccccc3)[C@]3(O)C[C@H](OC(=O)[C@H](O)[C@@H](NC(=O)c4ccccc4)c4ccccc4)C(C)=C1C3(C)C)[C@]1(OC(C)=O)CO[C@@H]1C[C@@H]2O,Activity,[1],Active
same,Activity,[2],Active
same,Activity,[3],Active
same,Activity,[4],Active
same,Activity,[5],Active
same,Activity,[6],Active
COc1ccc(Oc2cc(NCCC(F)(F)F)c3ncc(-c4ccc(C(=O)NC5CC5)c(C)c4)n3n2)c(F)c1F [BAY-1217389],IC50,[7],36 nM
same,Vd,[8],2.2 L/kg
same,Cmax,[9],74 ng/mL
same,clearance,[10],9 mL/min/kg
same,Activity,[11],60%
same,Activity,[12],80%
same,Tmax,[13],7 h
same,bioavailability,[14],73%
same,IC50,[15],3.3 nM
same,half-life,[16],4.1 h
same,MED,[17],30%
same,MED,[18],60%
same,Activity,[19],> 10%
same,T/C,[20],0.53
same,Vd,[21],2.7 L/kg
same,Cmax,[22],177 ng/mL
same,bioavailability,[23],37%
same,Tmax,[24],1.5 h
same,IC50,[25],> 300 nM
same,Activity,[26],Non-Toxic
same,half-life,[27],7.8 h
same,clearance,[28],13.7 mL/min/kg
